Measurements as given in PubChem BioAssay.
Calls of active or inactive are those of the source.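 The calls were made as follows, unless noted: active = viability at or under a set limit in both replicates, limit being median viability minus 3 SD (cut at about 48% in these data, passing the limit was not always enough); inconclusive = at or under the limit in just one replicate; inactive = at or above the limit in both replicates.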

How the values were obtained:
[1] = Her2 expression decrease, cell viability multiplex – SKBR3 breast tumor cells, AlphaScreen, ATP viability, primary screen (AID 461;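 active = Her2 level under about 52% in both replicate screens, with viability over 70% of control, limit read from the data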;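 as to Her2 level: lower value means less Her2 protein in the cells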;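 as to viability: percent of carrier control wells set as 100% viability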); details: SKBR3 Her2 protein level, 18-24 h, measured here: SKBR3 viability, ATP luminescence, at 10 µM
[2] = molecular target: Receptor tyrosine-protein kinase erbB-2 (Homo sapiens) (UniProt P04626); test: as above; details: 18-24 h, at 10 µM, stronger effect = lower value
Chain of Receptor tyrosine-protein kinase erbB-2 (Homo sapiens) (P04626 whole entry, looked up): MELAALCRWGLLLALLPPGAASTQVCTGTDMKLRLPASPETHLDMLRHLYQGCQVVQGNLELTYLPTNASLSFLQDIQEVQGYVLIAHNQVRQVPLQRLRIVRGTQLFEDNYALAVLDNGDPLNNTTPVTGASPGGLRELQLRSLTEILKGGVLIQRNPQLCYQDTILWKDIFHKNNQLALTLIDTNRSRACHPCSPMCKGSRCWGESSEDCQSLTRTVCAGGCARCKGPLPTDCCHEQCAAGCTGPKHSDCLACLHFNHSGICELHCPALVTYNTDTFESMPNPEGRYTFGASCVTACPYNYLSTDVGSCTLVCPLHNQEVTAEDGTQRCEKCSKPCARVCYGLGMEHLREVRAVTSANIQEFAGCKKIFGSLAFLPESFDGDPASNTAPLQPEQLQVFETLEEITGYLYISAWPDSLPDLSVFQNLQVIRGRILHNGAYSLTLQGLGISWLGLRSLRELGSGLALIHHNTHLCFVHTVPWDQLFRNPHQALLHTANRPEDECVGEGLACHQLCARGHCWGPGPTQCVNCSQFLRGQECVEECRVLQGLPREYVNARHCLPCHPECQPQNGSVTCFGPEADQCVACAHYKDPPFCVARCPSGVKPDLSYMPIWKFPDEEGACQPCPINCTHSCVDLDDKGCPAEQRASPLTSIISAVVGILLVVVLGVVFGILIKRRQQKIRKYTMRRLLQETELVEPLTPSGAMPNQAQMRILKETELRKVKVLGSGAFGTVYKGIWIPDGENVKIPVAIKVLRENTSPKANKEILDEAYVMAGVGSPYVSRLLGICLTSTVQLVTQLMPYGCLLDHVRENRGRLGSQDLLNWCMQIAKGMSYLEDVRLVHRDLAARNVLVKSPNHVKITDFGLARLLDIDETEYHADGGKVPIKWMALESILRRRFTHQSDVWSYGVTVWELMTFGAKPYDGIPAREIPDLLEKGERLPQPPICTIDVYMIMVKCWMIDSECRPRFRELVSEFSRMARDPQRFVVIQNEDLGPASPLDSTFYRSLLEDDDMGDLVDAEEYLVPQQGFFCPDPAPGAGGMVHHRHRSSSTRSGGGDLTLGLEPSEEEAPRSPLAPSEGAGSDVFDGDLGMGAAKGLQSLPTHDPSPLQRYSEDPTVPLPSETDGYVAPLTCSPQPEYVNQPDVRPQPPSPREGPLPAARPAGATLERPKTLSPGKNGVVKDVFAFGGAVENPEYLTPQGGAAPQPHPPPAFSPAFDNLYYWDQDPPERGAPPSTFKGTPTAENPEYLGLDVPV

[3] = reduced viability of SK-BR-3 breast cancer cells – cell-based, 24 h, human, pilot screen (AID 572;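 active = viability at or below 10% of carrier control in both of two separate runs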;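 also: compound exposure lasted between 18 and 24 h rather than exactly 24 h; 100% = carrier-treated control wells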); details: SK-BR-3 viability, CellTiter-Glo luminescence, at 10 µM, stronger effect = lower value
[4] = HUVEC growth inhibition – cell-based, human, primary screen (AID 575;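 active = viability at or below 30% in both replicate assays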;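 also: 100% = median of untreated cell wells with 0.1% DMSO on each plate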); details: HUVEC proliferation, CellTiter-Glo luminescence, 72 h; at 10 µM; stronger effect = lower value
Method in brief: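 Test system: primary human umbilical vein endothelial cells. Quantity: 1250 cells/well. Compound: single 10 µM dose, 0.1% DMSO, from 5x medium stock. Timing: 72 h treatment at 37 °C. Detection: ATP-based CellTiter-Glo luminescent read. Benchmarks: vehicle and MePR control wells. Format: 384-well plates coated with collagen.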

[5] = H69AR cell proliferation blockers – human, duplicate replicates, primary screen (AID 580); details: H69AR lung tumor cells viability, ATP luminescence, 72 h; at 10 µM; stronger effect = lower value;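 also: 100% = mean luminescence of untreated wells and 0% = no signal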
[6] = MRP1 drug-resistance reversers in H69AR cells – cell-based, doxorubicin co-treatment, pilot screen (AID 601;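 active = viability loss from added drug above about 55%, and viability with drug at most 40%, in both replicates, limit read from the data, passing the limit was not always enough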); details: CellTiter-Glo, 72 h, at 10 µM; for differential viability (reversal): stronger effect = higher value
[7] = yeast transport mutant growth inhibition pilot in 384-well plates, post-Golgi transport modulator project (AID 636; in the data active = inhibition above about 31%); details: absorbance 615 nm, about 18 h, stronger effect = higher value
[8] = growth suppression of yeast trafficking mutant, preliminary HTS, modulators of trafficking downstream of Golgi apparatus project, 1536-format plate, OD 615 nm (AID 637; in the data active = inhibition above about 30%); details: yeast transport mutant growth, absorbance 615 nm, 18 h; stronger effect = higher value
[9] = H69AR cells + 2 uM doxorubicin, measured here: viability with 2 uM doxorubicin, stronger effect = lower value
[10] = H69AR cells, compound alone cytotoxicity

Compound | viability [1] | Her2 level [2] | viability [3] | viability [4] | viability [5] | differential viability (reversal) ([6]; H69AR cells + 2 uM doxorubicin) | viability [6, 9] | viability [6, 10] | inhibition [7] | inhibition [8]
Cc1nc2ccccc2n1CCC(=O)Nc1cccc(F)c1 | 88% | 90% (inactive) | 88% (inactive) | 93.6% (inactive) | 79.9% (inactive) | -10.1% (inactive) | 90% | 79.9% | 0.38% (inactive) | -5.33% (inactive)
C=CCOc1nc(N2CCCC2)nc(N2CCCC2)n1 | 89% | 91% (inactive) | 89% (inactive) | 83.1% (inactive) | 92.7% (inactive) | 11.6% (inactive) | 81.1% | 92.7% | -3.55% (inactive) | -2% (inactive)
N#Cc1nc(-c2cccs2)oc1NCCc1ccccc1 | 93.5% | 86.5% (inactive) | 93.5% (inactive) | 84.3% (inactive) | 102% (inactive) | 18.3% (inactive) | 83.4% | 102% | -1.18% (inactive) | 1.29% (inactive)
Brc1ccc(-c2cn3cccnc3n2)cc1 | 130% | 97.5% (inactive) | 130% (inactive) | 86.3% (inactive) | 104% (inactive) | 6.97% (inactive) | 97.1% | 104% | -3.87% (inactive) | 0.97% (inactive)
COc1ccc(OC)c(S(=O)(=O)Nc2ccc(C(N)=O)cc2)c1 | 98.5% | 91% (inactive) | 98.5% (inactive) | 110% (inactive) | 94% (inactive) | 5.67% (inactive) | 88.4% | 94% | -4.61% (inactive) | -2.3% (inactive)
N#Cc1nc(-c2ccco2)oc1N1CCN(c2cccc(Cl)c2)CC1 | 87% | 85.5% (inactive) | 87% (inactive) | 90.1% (inactive) | 90% (inactive) | -5.21% (inactive) | 95.2% | 90% | -4.13% (inactive) | 4.29% (inactive)
O=C(NCc1ccc2c(c1)OCO2)C1CCCN(S(=O)(=O)c2cccnc2)C1 (stereo not given) | 95.5% | 102% (inactive) | 95.5% (inactive) | 101% (inactive) | 92.4% (inactive) | 7.61% (inactive) | 84.8% | 92.4% | 0.38% (inactive) | -6.5% (inactive)
CCc1cc(C)cc(OCCNC(=O)c2ncn[nH]2)c1 | 117% | 110% (inactive) | 117% (inactive) | 89.7% (inactive) | 90.8% (inactive) | 9.78% (inactive) | 81.1% | 90.8% | -3.95% (inactive) | -1.29% (inactive)
CC1Cc2nc(SCC(=O)Nc3ccc(F)cc3F)n(C)c(=O)c2S1 (stereo not given) | 90% | 100% (inactive) | 90% (inactive) | 102% (inactive) | 91.7% (inactive) | -8.34% (inactive) | 100% | 91.7% | -1.78% (inactive) | 2.7% (inactive)
CN=Cc1cc(-c2ccccc2)sc1O | 82% | 102% (inactive) | 82% (inactive) | 102% (inactive) | 90% (inactive) | 13% (inactive) | 77% | 90% | 0.41% (inactive) | 32.7% (active)
CC(=O)Nc1ccc(Oc2cc(C#N)c(C#N)cc2N2CCCCCC2)cc1 | 108% | 76% (inactive) | 108% (inactive) | 73.5% (inactive) | 89.6% (inactive) | 21.8% (inactive) | 67.8% | 89.6% | -3.03% (inactive) | 0.95% (inactive)
Cc1cc(=O)[nH]c(=S)n1-c1ccccc1 | 99.5% | 74.5% (inactive) | 99.5% (inactive) | 101% (inactive) | 100% (inactive) | 17.7% (inactive) | 82.6% | 100% | -7.03% (inactive) | 3.33% (inactive)
Cc1cc(C)c(Cn2c(=O)n(CCCC(=O)NCc3ccco3)c(=O)c3ccccc32)c(C)c1 | 99% | 97.5% (inactive) | 99% (inactive) | 89.4% (inactive) | 94.9% (inactive) | 11.4% (inactive) | 83.5% | 94.9% | -1.45% (inactive) | 9.18% (inactive)
O=S(=O)(c1ccc(F)c(Cl)c1)N1CCCC1 | 100% | 71% (inactive) | 100% (inactive) | 93.9% (inactive) | 92.2% (inactive) | 3.06% (inactive) | 89.2% | 92.2% | -5.68% (inactive) | 0.16% (inactive)
CCOC(=O)N1CCN(S(=O)(=O)c2ccc(F)c(C(=O)Nc3cc(C)cc(C)c3)c2)CC1 | 76% | 112% (inactive) | 76% (inactive) | 78.6% (inactive) | 83.3% (inactive) | 1.41% (inactive) | 81.9% | 83.3% | -2.11% (inactive) | -11.8% (inactive)
CCN(CC)CCNC(=O)CCn1c(=S)[nH]c2cc3c(cc2c1=O)OCO3 | 79% | 89.5% (inactive) | 79% (inactive) | 89.8% (inactive) | 90.1% (inactive) | 0.295% (inactive) | 89.8% | 90.1% | -4.59% (inactive) | -2.3% (inactive)
Cc1nn(-c2ccc(Cl)cc2)c2sc(C(=O)N3CCN(c4ccccn4)CC3)cc12 | 103% | 80% (inactive) | 103% (inactive) | 51.6% (inactive) | 67.2% (inactive) | 9.58% (inactive) | 57.6% | 67.2% | -5.84% (inactive) | -2.54% (inactive)
[N-]=[N+]=CC(=O)CC(c1ccccc1)N1C(=O)c2ccccc2C1=O (stereo not given) | 93.5% | 106% (inactive) | 93.5% (inactive) | 97.8% (inactive) | 103% (inactive) | 5.81% (inactive) | 97% | 103% | -0.91% (inactive) | -4.29% (inactive)
CC1CCN(CCCNC(=O)c2cn(C)c3ccc(S(=O)(=O)N4CCCC4)cc3c2=O)CC1 | 90.5% | 80% (inactive) | 90.5% (inactive) | 96.9% (inactive) | 91% (inactive) | 3.01% (inactive) | 88% | 91% | -6.76% (inactive) | 1% (inactive)
Cc1nc(C)c(C(=O)C2=C(O)C(=O)N(CCN3CCOCC3)C2c2cccnc2)s1 (stereo not given) | 104% | 93% (inactive) | 104% (inactive) | 99.1% (inactive) | 97.4% (inactive) | 10.4% (inactive) | 87% | 97.4% | -3.95% (inactive) | 12.9% (inactive)
Cc1cccn2cc(-c3ccccc3)nc12 | 78% | 77% (inactive) | 78% (inactive) | 79.2% (inactive) | 91.5% (inactive) | 11.1% (inactive) | 80.3% | 91.5% | -1.45% (inactive) | 2.55% (inactive)
O=c1[nH]c(CN2CCN(Cc3ccccc3)CC2)nc2sc3c(c12)CCC3 | 96% | 87.5% (inactive) | 96% (inactive) | 98.9% (inactive) | 87.9% (inactive) | 0.67% (inactive) | 87.3% | 87.9% | -4.86% (inactive) | 2.06% (inactive)
O=C(NC12CC3CC(CC(C3)C1)C2)C1CCCN1C(=O)NC1CCCCC1 (stereo not given) | 102% | 113% (inactive) | 102% (inactive) | 108% (inactive) | 92.6% (inactive) | 16.5% (inactive) | 76.2% | 92.6% | -6.62% (inactive) | 1.5% (inactive)
O=C(Cn1nnc(-c2ccncc2)n1)Nc1ccc2c(c1)CCC2 | 112% | 93.5% (inactive) | 112% (inactive) | 107% (inactive) | 110% (inactive) | 13.3% (inactive) | 96.4% | 110% | -6.45% (inactive) | 2.38% (inactive)
COc1ccc(-c2nnc(SCC(=O)c3cc(C)n(Cc4cccs4)c3C)o2)cc1 | 99.5% | 114% (inactive) | 99.5% (inactive) | 90.9% (inactive) | 87.5% (inactive) | 1.84% (inactive) | 85.7% | 87.5% | 2.6% (inactive) | 18.2% (inactive)
Cn1c(=O)c2c(nc(NCc3ccccc3)n2CCCc2ccccc2)n(C)c1=O | 84% | 88% (inactive) | 84% (inactive) | 69.5% (inactive) | 83.4% (inactive) | -9.82% (inactive) | 93.2% | 83.4% | -0.81% (inactive) | -3.11% (inactive)
CCC(=O)/C=C1\Sc2ccc(OC)cc2N1CCO | 120% | 98% (inactive) | 120% (inactive) | 98.6% (inactive) | 87.8% (inactive) | 2.07% (inactive) | 85.7% | 87.8% | -4.21% (inactive) | -4.68% (inactive)
COc1ccccc1NC(=O)C(O)C(O)C(=O)Nc1ccccc1OC (stereo not given) | 111% | 104% (inactive) | 111% (inactive) | 116% (inactive) | 96.1% (inactive) | 4.04% (inactive) | 92.1% | 96.1% | -7.43% (inactive) | -2.83% (inactive)
CCC(=O)Nc1ccc(F)c(Cl)c1 | 108% | 99% (inactive) | 108% (inactive) | 97.9% (inactive) | 94.7% (inactive) | 3.67% (inactive) | 91.1% | 94.7% | -6.53% (inactive) | 3.71% (inactive)
